Experiments:
Assay type in all cases: functional
Klebsiella oxytoca [1] = test: Growth inhibition of carbapenem-resistant Klebsiella oxytoca isolate 03 harboring SHV-12 by CLSI protocol based assay
Citrobacter freundii [2] = test: Synergistic antibacterial activity against carbapenem-resistant Citrobacter freundii isolate 17 harboring SHV-12 assessed as fractional inhibitory concentration index in presence of meropenem by CLSI protocol based assay
Summary of the method: (§1)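 FIC index from MICs of compound alone, meropenem alone, and the 1:1 (mass) compound–meropenem combination, read by eye after overnight incubation in a CLSI-based assay. FIC index = MICcombo/MICcpd + MICcombo/MICMem. FIC index ≤0.5 counted as synergy. At least triplicate assays. Clinical NDM-1 isolates for 17-39; E. coli TG1 carrying the IncX3 blaNDM-1 plasmid for 15.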

Citrobacter freundii [3] = test: Potentiation of meropenem-induced antibacterial activity against carbapenem-resistant Citrobacter freundii isolate 05 harboring SHV-12 assessed as meropenem MIC by CLSI protocol based assay (Rvb >= 128 ug/ml)
Citrobacter freundii [4] = test: Potentiation of meropenem-induced antibacterial activity against carbapenem-resistant Citrobacter freundii isolate 35 harboring CTX-M-3, KPC-2 and SHV-12 assessed as meropenem MIC by CLSI protocol based assay (Rvb >= 128 ug/ml)
Enterobacter cloacae [5] = test: Synergistic antibacterial activity against carbapenem-resistant Enterobacter cloacae isolate 27 harboring CTX-M-3, CTX-M-14, TEM-1 and SHV-12 assessed as fractional inhibitory concentration index in presence of meropenem by CLSI protocol based assay; summary of the method: as §1
Enterobacter cloacae [6] = test: Synergistic antibacterial activity against carbapenem-resistant Enterobacter cloacae isolate 22 harboring CTX-M-14, TEM-1 and SHV-12 assessed as fractional inhibitory concentration index in presence of meropenem by CLSI protocol based assay; summary of the method: as §1
Enterobacter cloacae [7] = test: Synergistic antibacterial activity against carbapenem-resistant Enterobacter cloacae isolate 09 harboring CTX-M-3, CTX-M-14, TEM-1 and SHV-12 assessed as fractional inhibitory concentration index in presence of meropenem by CLSI protocol based assay; summary of the method: as §1
Escherichia coli [8] = test: Synergistic antibacterial activity against carbapenem-resistant Escherichia coli isolate 45 assessed as fractional inhibitory concentration index in presence of meropenem by CLSI protocol based assay; summary of the method: as §1
Morganella morganii [9] = test: Growth inhibition of carbapenem-resistant Morganella morganii isolate 26 by CLSI protocol based assay
Klebsiella oxytoca [10] = test: Potentiation of meropenem-induced antibacterial activity against carbapenem-resistant Klebsiella oxytoca isolate 03 harboring SHV-12 assessed as meropenem MIC by CLSI protocol based assay (Rvb >= 128 ug/ml)
Escherichia coli [11] = test: Growth inhibition of carbapenem-resistant Escherichia coli isolate 33 harboring CTX-M-15 by CLSI protocol based assay
Citrobacter freundii [12] = test: Synergistic antibacterial activity against carbapenem-resistant Citrobacter freundii isolate 35 harboring CTX-M-3, KPC-2 and SHV-12 assessed as fractional inhibitory concentration index in presence of meropenem by CLSI protocol based assay
Enterobacter cloacae [13] = test: Potentiation of meropenem-induced antibacterial activity against carbapenem-resistant Enterobacter cloacae isolate 28 harboring TEM-1 and SHV-12 assessed as meropenem MIC by CLSI protocol based assay (reference value: 32 ug/ml)
Morganella morganii [14] = test: Growth inhibition of carbapenem-resistant Morganella morganii isolate 23 by CLSI protocol based assay
Klebsiella oxytoca [15] = test: Potentiation of meropenem-induced antibacterial activity against carbapenem-resistant Klebsiella oxytoca isolate 16 harboring SHV-12 assessed as meropenem MIC by CLSI protocol based assay (Rvb >= 128 ug/ml)
Morganella morganii [16] = test: Potentiation of meropenem-induced antibacterial activity against carbapenem-resistant Morganella morganii isolate 23 assessed as meropenem MIC by CLSI protocol based assay (reference value: 64 ug/ml)
Enterobacter cloacae [17] = test: Growth inhibition of carbapenem-resistant Enterobacter cloacae isolate 27 harboring CTX-M-3, CTX-M-14, TEM-1 and SHV-12 by CLSI protocol based assay
Enterobacter cloacae [18] = test: Synergistic antibacterial activity against carbapenem-resistant Enterobacter cloacae isolate 18 harboring IMP-4 and TEM-1 assessed as fractional inhibitory concentration index in presence of meropenem by CLSI protocol based assay
Enterobacter cloacae [19] = test: Growth inhibition of carbapenem-resistant Enterobacter cloacae isolate 07 harboring CTX-M-14, TEM-1 and SHV-12 by CLSI protocol based assay
Escherichia coli [20] = test: Potentiation of meropenem-induced antibacterial activity against carbapenem-resistant Escherichia coli isolate 45 assessed as meropenem MIC by CLSI protocol based assay (Rvb >= 128 ug/ml)
Enterobacter cloacae [21] = test: Synergistic antibacterial activity against carbapenem-resistant Enterobacter cloacae isolate 10 harboring CTX-M-14, TEM-1 and SHV-12 assessed as fractional inhibitory concentration index in presence of meropenem by CLSI protocol based assay; summary of the method: as §1
Enterobacter cloacae [22] = test: Synergistic antibacterial activity against carbapenem-resistant Enterobacter cloacae isolate 08 harboring CTX-M-14, TEM-1 and SHV-12 assessed as fractional inhibitory concentration index in presence of meropenem by CLSI protocol based assay; summary of the method: as §1
Citrobacter freundii [23] = test: Synergistic antibacterial activity against carbapenem-resistant Citrobacter freundii isolate 05 harboring SHV-12 assessed as fractional inhibitory concentration index in presence of meropenem by CLSI protocol based assay; summary of the method: as §1
Enterobacter cloacae [24] = test: Synergistic antibacterial activity against carbapenem-resistant Enterobacter cloacae isolate 07 harboring CTX-M-14, TEM-1 and SHV-12 assessed as fractional inhibitory concentration index in presence of meropenem by CLSI protocol based assay; summary of the method: as §1
Escherichia coli [25] = test: Potentiation of meropenem-induced antibacterial activity against carbapenem-resistant Escherichia coli isolate 06 harboring CTX-M-14, CTX-M-3 and SHV-12 assessed as meropenem MIC by CLSI protocol based assay (Rvb >= 128 ug/ml)
Enterobacter cloacae [26] = test: Growth inhibition of carbapenem-resistant Enterobacter cloacae isolate 08 harboring CTX-M-14, TEM-1 and SHV-12 by CLSI protocol based assay
Morganella morganii [27] = test: Synergistic antibacterial activity against carbapenem-resistant Morganella morganii isolate 26 assessed as fractional inhibitory concentration index in presence of meropenem by CLSI protocol based assay; summary of the method: as §1
Klebsiella oxytoca [28] = test: Synergistic antibacterial activity against carbapenem-resistant Klebsiella oxytoca isolate 16 harboring SHV-12 assessed as fractional inhibitory concentration index in presence of meropenem by CLSI protocol based assay; summary of the method: as §1
Klebsiella pneumoniae = test: Potentiation of meropenem-induced antibacterial activity against carbapenem-resistant Klebsiella pneumoniae isolate 04 harboring CTX-M-14, VIM-1, TEM-1 and SHV-12 assessed as meropenem MIC by CLSI protocol based assay (Rvb >= 128 ug/ml)
Enterobacter cloacae [29] = test: Potentiation of meropenem-induced antibacterial activity against carbapenem-resistant Enterobacter cloacae isolate 09 harboring CTX-M-3, CTX-M-14, TEM-1 and SHV-12 assessed as meropenem MIC by CLSI protocol based assay (Rvb >= 128 ug/ml)
Escherichia coli [30] = test: Synergistic antibacterial activity against Escherichia coli TG1 transformed with IncX3 plasmid expressing blaNDM-1 assessed as fractional inhibitory concentration index in presence of meropenem incubated for overnight by CLSI protocol based assay; conditions: time 12 hrs; summary of the method: as §1
Escherichia coli [31] = test: Potentiation of meropenem-induced antibacterial activity against carbapenem-resistant Escherichia coli isolate 34 harboring CTX-M-15, TEM-1 and SHV-12 assessed as meropenem MIC by CLSI protocol based assay (reference value: 64 ug/ml)

| Compound | MIC (Klebsiella oxytoca [1]) [µg/mL] | fractional inhibitory concentration index (FICI) (Citrobacter freundii [2]) | MIC (Citrobacter freundii [3]) [µg/mL] | MIC (Citrobacter freundii [4]) [µg/mL] | fractional inhibitory concentration index (FICI) (Enterobacter cloacae [5]) | fractional inhibitory concentration index (FICI) (Enterobacter cloacae [6]) | fractional inhibitory concentration index (FICI) (Enterobacter cloacae [7]) | fractional inhibitory concentration index (FICI) (Escherichia coli [8]) | MIC (Morganella morganii [9]) [µg/mL] | MIC (Klebsiella oxytoca [10]) [µg/mL] | MIC (Escherichia coli [11]) [µg/mL] | fractional inhibitory concentration index (FICI) (Citrobacter freundii [12]) | MIC (Enterobacter cloacae [13]) [µg/mL] | MIC (Morganella morganii [14]) [µg/mL] | MIC (Klebsiella oxytoca [15]) [µg/mL] | MIC (Morganella morganii [16]) [µg/mL] | MIC (Enterobacter cloacae [17]) [µg/mL] | fractional inhibitory concentration index (FICI) (Enterobacter cloacae [18]) | MIC (Enterobacter cloacae [19]) [µg/mL] | MIC (Escherichia coli [20]) [µg/mL] | also measured |
| --- | --- | --- | --- | --- | --- | --- | --- | --- | --- | --- | --- | --- | --- | --- | --- | --- | --- | --- | --- | --- | --- |
| O=c1c2ccccc2[se]n1-c1ccccc1 [EBSELEN] | ≥ 128 | 0.38 | 16 | 32 | 2.5 | 2 | 2 | 0.25 | ≥ 128 | 32 | ≥ 128 | 0.5 | 64 | ≥ 128 | 32 | 64 | ≥ 128 | 2.5 | ≥ 128 | 16 | fractional inhibitory concentration index (FICI) (Enterobacter cloacae [21]): 1.5; fractional inhibitory concentration index (FICI) (Enterobacter cloacae [22]): 1.25; fractional inhibitory concentration index (FICI) (Citrobacter freundii [23]): 0.25; fractional inhibitory concentration index (FICI) (Enterobacter cloacae [24]): 0.38; MIC (Escherichia coli [25]): 64 µg/mL; MIC (Enterobacter cloacae [26]): ≥ 128 µg/mL; fractional inhibitory concentration index (FICI) (Morganella morganii [27]): 1.5; fractional inhibitory concentration index (FICI) (Klebsiella oxytoca [28]): 0.5; MIC (Klebsiella pneumoniae): 64 µg/mL; MIC (Enterobacter cloacae [29]): ≥ 128 µg/mL; fractional inhibitory concentration index (FICI) (Escherichia coli [30]): 0.5; MIC (Escherichia coli [31]): 16 µg/mL |
| CC(C)(C)OC(=O)NCCn1[se]c2ccccc2c1=O | ≥ 128 | 0.09 | 8 | 8 | 0.16 | 0.25 | 0.13 | 0.06 | ≥ 128 | 8 | ≥ 128 | 0.13 | 4 | ≥ 128 | 8 | 8 | ≥ 128 | 0.63 | ≥ 128 | 4 | fractional inhibitory concentration index (FICI) (Enterobacter cloacae [21]): 0.19; fractional inhibitory concentration index (FICI) (Enterobacter cloacae [22]): 0.16; fractional inhibitory concentration index (FICI) (Citrobacter freundii [23]): 0.13; fractional inhibitory concentration index (FICI) (Enterobacter cloacae [24]): 0.19; MIC (Escherichia coli [25]): 8 µg/mL; MIC (Enterobacter cloacae [26]): ≥ 128 µg/mL; fractional inhibitory concentration index (FICI) (Morganella morganii [27]): 0.05; fractional inhibitory concentration index (FICI) (Klebsiella oxytoca [28]): 0.13; MIC (Klebsiella pneumoniae): 32 µg/mL; MIC (Enterobacter cloacae [29]): 8 µg/mL; fractional inhibitory concentration index (FICI) (Escherichia coli [30]): 0.047; MIC (Escherichia coli [31]): 4 µg/mL |

Reference: ChEMBL document CHEMBL4673212, “Investigation of synergistic antimicrobial effects of the drug combinations of meropenem and 1,2-benzisoselenazol-3(2H)-one derivatives on carbapenem-resistant Enterobacteriaceae producing NDM-1” (Eur J Med Chem, 2018)
